System: MS2 coat protein
Assay: apparent Kd, MS2 coat protein; higher = weaker binding; RNA-MaP array; FMN 200 µM where present
How it was run: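 Two titrations, one without ligand and one with constant ligand, were run with SNAP-549-labelled MS2 coat protein from 0.7 or 1.5 nM, doubling to 3 µM. The targets were designs transcribed by stalled E. coli RNA polymerase on Illumina sequencing-chip clusters, in 100 mM Tris-HCl pH 7.5, 80 mM KCl, 4 mM MgCl2, BSA, DTT, yeast tRNA and Tween-20. The apparent Kd is the median of filtered per-cluster binding-curve fits, with green signal normalised to red-channel RNA signal and control-cluster median Fmax.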

[1] = designed as: ON switch for flavin mononucleotide, no ligand
[2] = ligand present: flavin mononucleotide, designed as: ON switch for flavin mononucleotide
[3] = designed as: OFF switch for flavin mononucleotide, no ligand
[4] = ligand present: flavin mononucleotide, designed as: OFF switch for flavin mononucleotide

Sequence	apparent Kd [1]	apparent Kd [2]	apparent Kd [3]	apparent Kd [4]
AAGCGAAAGCUAAAAUAUCUAUCAGAGGAUAUUUAUGAUACAUGAGGAUCACCCAUGUAGCGCUGGGAGAAGGCUGAUAGAUAA	6.44 nM	4.98 nM	–	–
GGAUAGGACAGAGGAUAUACGUGCUAGAGAUACUAGCAAAAUUUCCGCACAUGAGGAUCACCCAUGUAGAAGGCUGUCCUAUCG	–	–	5.82 nM	9.26 nM
UUUUUGUGAGGAUAUUAGUAGUAAAAAAAUAAAAUUACUACUGAGAAGGCACAUGAGGAUCACCCAUGUUCCUC	–	–	35.7 nM	174 nM
AGUCGGAGCAGAGGAUAUAUACAUGAGGAUCACCCAUGUAAAGAUCAAAGCAGGAAACUGCAAGUAUAGAAGGCUGCUCCGACA	–	–	108 nM	231 nM
AAAAAACAUGAGGAUCACCCAUGUGAGGAUAUCGGAAAAAAAAAAAAAAAAAAAAAAACGAGAAGGCACAAAAA	–	–	60.8 nM	71.7 nM
GCAGGUUAAGUCAGGAUAUACCUAUGGAUACAUAGGUAGAAGGGACAUGAGGAUCACCCAUGUUCCUCACCUGC	–	–	15.6 nM	34.3 nM
UAUUUAUAGCAAGGAUAUGAUUAUUAUUAUUUAUCAGAAGGUGCACAUGAGGAUCACCCAUGUUUUACAAUUUGUAAUUUAAUU	–	–	38.6 nM	25.1 nM
AUAUCUCUGUAAGGAUAUAGAUGGUGUACGCCUCCGACAUGAGGAUCACCCAUGUUAUAUUUUGUCUAGAAGGUACAGUGUCGG	389 nM	222 nM	–	–
UGUGUGUGUGCAGGAUAUUUAAGAAGAACAUGAGGAUCACCCAUGUGAGGAUCACCCAUGUAAAAGGAGAAGGGCAGUGUGUGU	–	–	754 nM	728 nM
AAUUACAGAGGAUAUGCGCGGUAAAACAUGAGGAUCACCCAUGUGAUACCUGCAUGACCGGCAGAAGGCUGCGUUU	–	–	22.3 nM	108 nM
GAGACGUCAGGAUAUCUGAUGUCUAACUUCGGUUAGACAUCAGAGAAGGGACAUGAGGAUCACCCAUGUCUCAA	–	–	16.9 nM	12.1 nM
ACGACAAAAGUCGAACGAUGUAGCAGAAGGACAUGAGGAUCACCCAUGUAAAAUGUAACAGCCAUGUAGGAUAUGCAAAAUCGA	–	–	37.7 nM	159 nM
CUGCGGUAGGAGAAGGACGGCGGGUUCUUUUCAUACAUGAGGAUCACCCAUGUAGGAUAUCCUACCUCAGGCGGCCUACUACAG	–	–	7.68 nM	10.9 nM
CGAUAUUAUGCAGGAUAUCUCCCUUGAAUGAGGAGAGAAGGGCAUAGGGAGACAUAAGCCUUAUUACAUGAGGAUCACCCAUGU	–	–	9.67 nM	8.35 nM
GUGCGUGGCUAGGAUAUUGAGGAGUUUAGUCAGCGAGAAGGAGCCACAUGAGGAUCACCCAUGUGGUGAAGCUC	–	–	18.6 nM	68.6 nM
AUGCCGGGCCGAGGAUAUAAGUCUAGGACAUGAGGAUCACCCAUGUAUGUCUUAGAAGGCGGCCCGGCAAGCCUGUUACAGGCA	27.7 nM	6.6 nM	–	–
AUCAGCUUGACAGGAUAUGCAUGUCAACGAAAGUUGACAAUCUUAAUAACAUGAGGAUCACCCAUGUAGAAGGGUCGAGCUGAU	–	–	17.4 nM	19.9 nM
GUAGCAUAAUUAGGAUAUUCAGCGAAUAGAUUGACAUGAGGAUCACCCAUGUGGCGAAAGCCGAGGGAGAAGGGAUAAUGCUAC	157 nM	61.1 nM	–	–
AGCUACGUUUCGUAGCAGCUAGGUGAGGAUAUCCACUCGACAUGAGGAUCACCCAUGUAAACAUGGGAGAAGGCGCCUAGAAAG	84.9 nM	10.6 nM	–	–
AAUAUAAUAAGAGCUGGAAAUAAAACAUGAGGAUCACCCAUGUAGGAUAUCAGCACGAUAAGUGCUGAGAAGGACAACCAGCUC	–	–	14 nM	15.1 nM
CAAUGUACCUAGGAUAUAACCUACGACAUUGGGUUAGAAGGAGGAACAUGAGGAUCACCCAUGUGACUUCGCAA	–	–	10 nM	11.9 nM
UUUUUGAAGCUUCGUCAAUACAGUUAGGAUAUGAGAGACAUGAGGAUCACCCAUGUGCAUGUUGAUUAGAAGGAACAACUAUCU	–	–	14.2 nM	12.7 nM
UCACGGGUUUGAGGAUAUAUAUUUAUUAUUUUAAUAGAAGGCAAAGAGAUAGUUUUUUCACUAUACAUGAGGAUCACCCAUGUU	–	–	41.5 nM	36 nM
CCCUCACAUGAGGAUCACCCAUGUGAGGAUAUGCAUUCCAAAGCGAGCUUUGAGAAGAGUAGAAGGCACUGGUG	–	–	17.1 nM	19.9 nM
AAAAGGUUAGGAUAUGCCCGCCGGGUGGGAAGGCCGGGUGGGUAGAAGGGACAUGAGGAUCACCCAUGUAUAAA	–	–	47 nM	19.9 nM
AUGAUUAUAUUAUACAUGAGGAUCACCCAUGUUAUAAGUCAUGAGGAUAUGGUAUUGUAGUUAUUCCAGAAGGCAUUUAACUUA	7.02 nM	5.79 nM	–	–
AAUUUGUGAAAAUUACAUGAGGAUCACCCAUGUUAGGGAAUGCAGGAUAUGUGGUUUAUUAUUUUACAGAAGGGCAAUAAUUUU	95.9 nM	53.6 nM	–	–
AAACCGUAAAUGCGGGCAUGUACACAGGAUAUCCCGUGACAUGAGGAUCACCCAUGUAACACAUUGGAGAAGGGUGUUCACGUA	177 nM	19.6 nM	–	–

Sequence	apparent Kd [1]	apparent Kd [2]	apparent Kd [3]	apparent Kd [4]
UAAUAAAACGAUCGGCGGUCCAUACAUGAGGAUCACCCAUGUAGAAGGGACUCUACAAAGUAGAGUCAGGAUAUACAAGAUCGA	–	–	8.19 nM	108 nM
UUGUUACAUGAGGAUCACCCAUGUGAGGAUAUGAGUCAGUCACGGUGACGUGGCUGACUCAGAAGGCACUAUGG	–	–	300 nM	149 nM
UCCGCAUCUGAGAAGGGAUCUCCGCGGAAGGGAUCAGGAUAUCGGACAUGAGGAUCACCCAUGUGCCGUUAAAGGACACCUGGU	–	–	–	7.36 nM
AUGUUUCAUGUAGGAUAUGCAUACUGUUAGUAUGCAGAAGGACAUGAGGAUCACCCAUGUAUAUUAUCAUUACAUAUCAUACAU	–	–	60.4 nM	492 nM
ACAGACCAACAGAAGGGUGAGGUGUUGUUCUUCACAGGAUAUGUUGGCAACAUGAGGAUCACCCAUGUUGGUUUUGAAGUACGU	16.3 nM	4.68 nM	–	–
AAUAUGAGCUGGAAUAAACUCAAAACAUGAGGAUCACCCAUGUAGGAUAUCAGCACGAUAAGUGCUGAGAAGGACAACCAGCUC	–	–	13.8 nM	15.5 nM
CCGGAGACGGGUAGCCUGACAUGAGGAUCACCCAUGUGAUCCUAGGAUAUGGAUCCUAAUUGGAUCCAGAAGGAGGUUGGCUAC	1210 nM	392 nM	–	–
GUAUGAGCGAUAGGAUAUACUGAGAUUGAAUGGGUAGAAGGAUCACUUGUGAGGAAGACAUGAGGAUCACCCAUGUCACGGGCC	92.8 nM	119 nM	–	–
UGUCGGAGCAGAGGAUAUUACAUGAGGAUCACCCAUGUAUGAACCAAUAGCUGGAAACAGCAGUGUAAGAAGGCUGCUCCGACA	–	–	12.5 nM	143 nM
AAUUAUUUACAGAAGGAGUAAGAUUAUGUAUUACUAGGAUAUGUAAACAUGAGGAUCACCCAUGUGUUUGUAGGUUUUUUAUGU	–	–	13.4 nM	7.79 nM
ACGUCUUAGUAGAAGGGACAUCGGCUGGUAAGCAUCAUCUCCUUCUCACAUGAGGAUCACCCAUGUCAGGAUAUACUAAGAGUC	–	–	12.3 nM	38.2 nM
AGCGUGUAAGGAUAUACGUCGGAUAGCGAAUGCUGUCCCUAGUAGAAGGUACAUGAGGAUCACCCAUGUGUCCA	–	–	23.3 nM	70.1 nM
GUCAGCUCGUGAGGAUAUACAUGUGCUGGAAACAGCAUUAAAUUUUUCACAUGAGGAUCACCCAUGUAGAAGGCACGAGCUGAU	–	–	17.3 nM	39.1 nM
CCCUCACAUGAGGAUCACCCAUGUCAGGAUAUCUCACAUCGGCCUUAGGCCAAUGUCAAGAGAAGGGACGUAUC	–	–	22.3 nM	33.9 nM
GGUUGGCGAGGAUAUACAUGAGGAUCACCCAUGUGGUCCUGAGAUAGAAUAGACCUUUGUAGAAGGCGCGGGUC	–	–	172 nM	136 nM
UGGUACAUGGGAGGAUAUGGGUUGAUAACAUGAGGAUCACCCAUGUUAAAUAAGCCGAGAGGCUACUAGAAGGCUCAUGUACCU	327 nM	10.4 nM	–	–
GGACGUCAGAUUAACAUGAGGAUCACCCAUGUCUUUUGACAUGAGGAUAUGCAUCCUAAUUGGAUGCAGAAGGCAUGGACGUCC	1020 nM	84 nM	–	–
UGGUACAUCGGAGGAUAUCAUGUAGAGACAUGAGGAUCACCCAUGUCGAUGGAGACAUCGGAGAUUGAGAAGGCCGAUGUACCU	109 nM	22.2 nM	–	–
ACAUGAGGAUCACCCAUGUUAAGCGAGGAUAUUUCACUGCACAUGAGGUUCGCCCAUGUCCUGCGGAAGAAGGUGCAAAUAAUU	48.1 nM	23.4 nM	–	–
AAUCCACAUGAGGAUCACCCAUGUCAGGAUAUCGCGCGCGCGUUUUCGGUCUCGCGCGCGAGAAGGGACGGCUG	–	–	24 nM	48.2 nM
AAAAUAGCAGGAUAUACAUGAGGAUCACCCAUGUUUAUUGGGCACUUGCUGACGUCGUGUAGAAGGGUUACGAC	–	–	20.5 nM	18.8 nM
UUUAUGUCAGGAUAUACAUGAGGAUCACCCAUGUAUAUCUUAAAAUAUACAUGGGAAUGUAGAAGGGACCUCCU	–	–	51 nM	41 nM
AGAUCACAUGAGGAUCACCCAUGUCAGGAUAUCGACUGAACAGCUUCGGCUGUUCAGUCGAGAAGGGACAAUUA	–	–	279 nM	860 nM
ACAUAGUGAGGAUAUGCUGCUCGUCACUUGCGUGAUGAGUAGCAGAAGGCACAUGAGGAUCACCCAUGUAAAAA	–	–	40.5 nM	55 nM
UUAAGCAAGGAGAAGGCCCAGGUGGGCCAUCACAUGAGGAUCACCCAUGUGGGAGGAUAUCCGGGCCCACGCUUAUCCGCGGGC	–	–	7.6 nM	12.6 nM
UUGGACGUCGUAGGAUAUGUAGGAUAUUCCUACAUGAGGAUCACCCAUGUUGACAUGGAAGAAGGACAGAAGGAUGAUGUCCAU	414 nM	5.34 nM	–	–
CUCAAGUUAGGAUAUUGACGCCCAAGACGGCGUCUUGGGCACAAGAAGGGACAUGAGGAUCACCCAUGUCAAUA	–	–	24.1 nM	27.7 nM

Reference: the EternaBench riboswitch data
